Experiments:
ACHN = assay: Growth inhibition of human ACHN cells after 48 hrs; format: functional
Method in brief: (§1)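 NCI-60 human tumour cell line panel screen run at the US National Cancer Institute under its standard cytotoxicity protocol. It covers leukaemia, NSCLC, colon, CNS, melanoma, ovarian, renal, prostate and breast lines. An initial single-dose test was followed by five-dose testing with 48 h compound exposure.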

CAKI-1 = assay: Growth inhibition of human CAKI-1 cells after 48 hrs; format: functional; settings: CAKI-1, 48 h; method in brief: as §1
[1] = Growth inhibition of human RXF393 cells after 48 hrs; format: functional; settings: RXF 393, 48 h; method in brief: as §1
SN12C = assay: Growth inhibition of human SN12C cells after 48 hrs; format: functional
Method in brief: (§2)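 Run by the NCI 58-cell-line screen under its standard cytotoxicity protocol. Compounds were first tested at a single dose, then at five doses. Cells were exposed to compound for 48 h.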

TK-10 = assay: Growth inhibition of human TK10 cells after 48 hrs; format: functional; settings: TK-10, 48 h; method in brief: as §2
[2] = Growth inhibition of human PC3 cells after 48 hrs; format: functional; settings: PC-3, 48 h; method in brief: as §1
DU-145 = assay: Growth inhibition of human DU145 cells after 48 hrs; format: functional; settings: DU-145, 48 h; method in brief: as §1
MDA-MB-231 = assay: Growth inhibition of human MDA-MB-231 cells after 48 hrs; format: functional; settings: MDA-MB-231, 48 h; method in brief: as §1
[3] = Growth inhibition of human Hs 578T cells after 48 hrs; format: functional; method in brief: as §1
MDA-MB-468 = assay: Growth inhibition of human MDA-MB-468 cells after 48 hrs; format: functional; settings: MDA-MB-468, 48 h; method in brief: as §1
MCF7 = assay: Cytotoxicity against human MCF7 cells assessed as cell viability after 24 hrs incubation by MTT assay; format: functional, cell-based; settings: MCF7, 24 h
Method in brief: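 Cell lines came from DSMZ; primary human fibroblasts served as non-cancer controls. Cells were grown in medium with 10% FCS, seeded at 50,000 cells/ml, and grown 2 days at 37 °C, 10% CO2. Serial dilutions were then added for 24 h. MTT (final 0.5 mg/ml) was added for 2 h. Formazan was pelleted, PBS-washed, dissolved in isopropanol/0.4% HCl and read at 590 nm. Two parallel experiments were run. IC50 was taken as the concentration giving 50% of untreated-control absorbance.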

Candida albicans = assay: Antimicrobial activity against Candida albicans assessed as inhibition at 20 ug/6 mm disk after 1 to 2 days by agar diffusion assay; format: functional
Method in brief: (§3)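 Standard agar diffusion: 6-mm paper disks loaded with 20 µg of compound were placed on inoculated plates. Inhibition-zone diameter (mm) was read after 1 and 2 days of growth.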

Mycolicibacterium phlei = assay: Antimicrobial activity against Mycobacterium phlei assessed as inhibition at 20 ug/6 mm disk after 1 to 2 days by agar diffusion assay; format: functional; method in brief: as §3
Klebsiella pneumoniae = assay: Antimicrobial activity against Klebsiella pneumoniae assessed as inhibition at 20 ug/6 mm disk after 1 to 2 days by agar diffusion assay; format: functional; method in brief: as §3
Pseudomonas aeruginosa = assay: Antimicrobial activity against Pseudomonas aeruginosa assessed as inhibition at 20 ug/6 mm disk after 1 to 2 days by agar diffusion assay; format: functional; method in brief: as §3
[4] = Growth inhibition of human EKVX cells after 48 hrs; format: functional; method in brief: as §1
NCI-H226 = assay: Growth inhibition of human NCI-H226 cells after 48 hrs; format: functional; settings: NCI-H226, 48 h; method in brief: as §1
NCI-H322M = assay: Growth inhibition of human NCI-H322M cells after 48 hrs; format: functional; method in brief: as §1
NCI-H460 = assay: Growth inhibition of human NCI-H460 cells after 48 hrs; format: functional; settings: NCI-H460, 48 h; method in brief: as §1
[5] = Growth inhibition of human COLO205 cells after 48 hrs; format: functional; settings: COLO 205, 48 h; method in brief: as §1
[6] = Growth inhibition of human HCC2998 cells after 48 hrs; format: functional; settings: HCC 2998, 48 h; method in brief: as §1
[7] = Growth inhibition of human HCT15 cells after 48 hrs; format: functional; settings: HCT-15, 48 h; method in brief: as §1
KM12 = assay: Growth inhibition of human KM12 cells after 48 hrs; format: functional; settings: KM12, 48 h; method in brief: as §1
SW-620 = assay: Growth inhibition of human SW620 cells after 48 hrs; format: functional; settings: SW-620, 48 h; method in brief: as §2
[8] = Growth inhibition of human SF539 cells after 48 hrs; format: functional; settings: SF-539, 48 h; method in brief: as §1
U-251 = assay: Growth inhibition of human U251 cells after 48 hrs; format: functional; settings: U-251, 48 h; method in brief: as §2
Malme-3M = assay: Growth inhibition of human MALME-3M cells after 48 hrs; format: functional; method in brief: as §1
M14 = assay: Growth inhibition of human M14 cells after 48 hrs; format: functional; settings: M14, 48 h; method in brief: as §1
SK-MEL-28 = assay: Growth inhibition of human SK-MEL-28 cells after 48 hrs; format: functional; settings: SK-MEL-28, 48 h; method in brief: as §1
IGROV-1 = assay: Growth inhibition of human IGROV1 cells after 48 hrs; format: functional; settings: IGROV-1, 48 h; method in brief: as §1
[9] = Growth inhibition of human OVCAR3 cells after 48 hrs; format: functional; settings: OVCAR-3, 48 h; method in brief: as §1
[10] = Growth inhibition of human OVCAR5 cells after 48 hrs; format: functional; settings: OVCAR-5, 48 h; method in brief: as §1
786-0 = assay: Growth inhibition of human 786-0 cells after 48 hrs; format: functional; settings: 786-0, 48 h; method in brief: as §1
[11] = read-out: pLC50 (the source's name) (converted)

CC1=C(SCCC(=O)OCC(=O)NCCC[Te]c2ccccc2)C(=O)c2ccccc2C1=O
GI50 (ACHN): 2820 nM
LC50 (ACHN): 40.7 µM
TGI (ACHN; read-out: pTGI (converted)): 11 µM
GI50 (CAKI-1): 2950 nM
LC50 (CAKI-1): 39.8 µM
TGI (CAKI-1; read-out: pTGI (converted)): 11.2 µM
GI50 [1]: 1740 nM
LC50 [1]: 12.9 µM
TGI ([1]; read-out: pTGI (converted)): 4.37 µM
GI50 (SN12C): 1860 nM
LC50 (SN12C): 31.6 µM
TGI (SN12C; read-out: pTGI (converted)): 6.17 µM
GI50 (TK-10): 3.8 µM
LC50 (TK-10): 38 µM
TGI (TK-10; read-out: pTGI (converted)): 12.9 µM
GI50 [2]: 2400 nM
LC50 [2]: 42.7 µM
TGI ([2]; read-out: pTGI (converted)): 12 µM
GI50 (DU-145): 3.31 µM
LC50 (DU-145): 33.9 µM
TGI (DU-145; read-out: pTGI (converted)): 9.12 µM
GI50 (MDA-MB-231): 1860 nM
LC50 (MDA-MB-231): 9.55 µM
TGI (MDA-MB-231; read-out: pTGI (converted)): 4.27 µM
GI50 [3]: 2820 nM
LC50 [3]: > 100 µM
TGI ([3]; read-out: pTGI (converted)): > 100 µM
GI50 (MDA-MB-468): 1660 nM
LC50 (MDA-MB-468): 7.08 µM
TGI (MDA-MB-468; read-out: pTGI (converted)): 3.39 µM
IC50 (MCF7): 12 µM
diameter of the inhibition zone (DIZ) (Candida albicans): 0 mm
diameter of the inhibition zone (DIZ) (Mycolicibacterium phlei): 16 mm
diameter of the inhibition zone (DIZ) (Klebsiella pneumoniae): 13 mm
diameter of the inhibition zone (DIZ) (Pseudomonas aeruginosa): 12 mm
GI50 [4]: 1120 nM
CC50 [4, 11]: 53.7 µM
TGI ([4]; read-out: pTGI (converted)): 10.5 µM
GI50 (NCI-H226): 1290 nM
CC50 (NCI-H226; [11]): 6.61 µM
TGI (NCI-H226; read-out: pTGI (converted)): 2880 nM
GI50 (NCI-H322M): 2880 nM
CC50 (NCI-H322M; [11]): 83.2 µM
TGI (NCI-H322M; read-out: pTGI (converted)): 12.6 µM
GI50 (NCI-H460): 1320 nM
CC50 (NCI-H460; [11]): 51.3 µM
TGI (NCI-H460; read-out: pTGI (converted)): 4.17 µM
GI50 [5]: 1910 nM
CC50 [5, 11]: 8.91 µM
TGI ([5]; read-out: pTGI (converted)): 4.17 µM
GI50 [6]: 1820 nM
CC50 [6, 11]: 13.5 µM
TGI ([6]; read-out: pTGI (converted)): 4.57 µM
GI50 [7]: 2570 nM
CC50 [7, 11]: 77.6 µM
TGI ([7]; read-out: pTGI (converted)): 12 µM
GI50 (KM12): 3.63 µM
CC50 (KM12; [11]): 52.5 µM
TGI (KM12; read-out: pTGI (converted)): 12.6 µM
GI50 (SW-620): 3.98 µM
CC50 (SW-620; [11]): 60.3 µM
TGI (SW-620; read-out: pTGI (converted)): 17 µM
GI50 [8]: 2090 nM
CC50 [8, 11]: 27.5 µM
TGI ([8]; read-out: pTGI (converted)): 6.61 µM
GI50 (U-251): 3.16 µM
CC50 (U-251; [11]): 45.7 µM
TGI (U-251; read-out: pTGI (converted)): 11.5 µM
GI50 (Malme-3M): 2190 nM
CC50 (Malme-3M; [11]): 25.7 µM
TGI (Malme-3M; read-out: pTGI (converted)): 6.03 µM
GI50 (M14): 2040 nM
CC50 (M14; [11]): 17 µM
TGI (M14; read-out: pTGI (converted)): 5.13 µM
GI50 (SK-MEL-28): 2290 nM
CC50 (SK-MEL-28; [11]): 17.8 µM
TGI (SK-MEL-28; read-out: pTGI (converted)): 5.5 µM
GI50 (IGROV-1): 2140 nM
CC50 (IGROV-1; [11]): 35.5 µM
TGI (IGROV-1; read-out: pTGI (converted)): 6.46 µM
GI50 [9]: 2630 nM
CC50 [9, 11]: 15.5 µM
TGI ([9]; read-out: pTGI (converted)): 5.5 µM
GI50 [10]: 2750 nM
LC50 [10]: 38 µM
TGI ([10]; read-out: pTGI (converted)): 8.51 µM
GI50 (786-0): 2690 nM
LC50 (786-0): 29.5 µM
TGI (786-0; read-out: pTGI (converted)): 8.32 µM

From ChEMBL document CHEMBL3351600, “Sulfur, selenium and tellurium pseudopeptides: synthesis and biological evaluation” (Bioorg Med Chem, 2014)
